In data set [1] the test system is RAW264.7. Put plainly: Inhibition of LPS/INF-gamma-stimulated nitric oxide production in mouse RAW264.7 cells measured after 16 hrs. In kind it is functional, cell-based. The settings on record: RAW264.7, 16 h. The procedure, abridged:
(§1)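 RAW264.7 murine macrophages were co-stimulated with LPS (100 ng/mL) plus IFN-γ (0.33 ng/mL) in the presence of test compound. Nitrite released into the medium was quantified by the Griess method as a measure of NO. Cell viability was read in parallel with AlamarBlue reagent.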

Another data set concerns Peritoneal macrophage. Put plainly: Inhibition of LPS-stimulated nitric oxide production in ddy mouse peritoneal macrophages measured after 20 hrs by Greiss method. In kind it is functional.
Data set [2] relates to RAW264.7. Kind of data set: Inhibition of LPS-stimulated nitric oxide production in mouse RAW264.7 cells by Greiss method. In kind it is functional, cell-based. The procedure, abridged: (§2)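 This variant stimulated RAW264.7 murine macrophages with LPS alone, without IFN-γ, in the presence of test compound. Released nitrite was measured by the Griess method to quantify NO production. Cell viability was assessed with AlamarBlue reagent.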

For data set [3], the system named is RAW264.7. Kind of data set: Inhibition of LPS/INF-gamma-stimulated nitric oxide production in mouse RAW264.7 cells by Greiss method. The format is functional, cell-based. The procedure, abridged: as §1
The nature of data set [4]: Cytotoxicity against LPS-stimulated mouse RAW264.7 cells assessed as cell viability at 100 uM by alamar blue assay relative to control. The format is toxicity. Conditions: LPS-stimulated RAW264.7 cells, read-out: Activity. The procedure, abridged: as §2
On the technique in general: The colour change of resazurin is a common sign of viable cells or microbes.

The nature of data set [5]: Cytotoxicity against LPS/INF-gamma-stimulated mouse RAW264.7 cells assessed as cell viability at 100 uM by alamar blue assay relative to control. In kind it is toxicity. The settings on record: LPS/INF-gamma-stimulated RAW264.7 cells, read-out: Activity. The procedure, abridged: as §1

The structures appear in SMILES notation.

The term IC50 denotes the midpoint of a concentration-inhibition curve. Low readings indicate greater potency, high ones weaker potency. Consider `O=C1C[C@@H](c2cc(O)cc(O)c2)Oc2cc(O)cc(O)c21`, for which it took 12 µM to reach half-maximal inhibition with RAW264.7 [1] (IC50).

For `O=c1cc(-c2ccc(O)cc2)oc2cc(O)ccc12`, in the data set with Peritoneal macrophage, half-maximal inhibition (IC50) required 14 µM.

`O=c1cc(-c2ccc(O)c(O)c2)oc2cc(O)ccc12`: in the data set on Peritoneal macrophage, the IC50 was found to be 26 µM. This IC50 lies about 1.9-fold higher than the previous one.

Take `COc1c(O)cc([C@H]2Oc3cc(O)ccc3C(=O)[C@@H]2O)cc1O`: the IC50 with RAW264.7 [1] was > 100 µM.

As for `O=C1C[C@@H](c2cc(O)c(O)c(O)c2)Oc2cc(O)ccc21`, the IC50 in the data set with RAW264.7 [1] was > 100 µM.

With `COc1cc(-c2cc(=O)c3c(O)cc(O)cc3o2)cc(O)c1OC`, the figures for the 50% inhibitory concentration (IC50) in the data set with RAW264.7 [2] and with RAW264.7 [3] were 6.9 µM and 18.2 µM, respectively. Moreover, the figures for the viability at 100 µM in data set [4] and in data set [5] were 106% and 96%, respectively.

In turn, `COc1c(O)cc(-c2oc3cc(O)ccc3c(=O)c2O)cc1O` registered an IC50 in the data set on RAW264.7 [1] of 14 µM.

Consider `COc1cc(-c2oc3cc(O)ccc3c(=O)c2O)cc(OC)c1O`, for which, in the data set with RAW264.7 [1], it took 63 µM to reach half-maximal inhibition (IC50). This IC50 is about 4.5-fold higher than that of the molecule before.

Regarding `COc1c(O)cc(-c2cc(=O)c3c(O)cc(O)cc3o2)cc1O`, the values for the IC50 in the data set with RAW264.7 [2] and with RAW264.7 [3] were 37 µM and 59.3 µM, respectively. For the same molecule, the results for the viability at 100 µM in data set [4] and in data set [5] were 112% and 119%, respectively.

For `COc1cc([C@H]2Oc3cc(O)ccc3C(=O)[C@@H]2O)cc(OC)c1O`, the IC50 with RAW264.7 [1] is > 100 µM.

For `O=C1c2ccc(O)cc2O[C@H](c2cc(O)c(O)c(O)c2)[C@H]1O`, the IC50 with RAW264.7 [1] was > 100 µM.

`COc1ccc(-c2cc(=O)c3c(O)cc(O)cc3o2)cc1OC`: the IC50 in the data set with RAW264.7 [2] was 5 µM; with RAW264.7 [3], 17 µM. Further, the viability at 100 µM in data set [4] turned out to be 112%; in data set [5], 109%.

On to `COc1ccc(-c2cc(=O)c3c(O)cc(O)cc3o2)cc1` [ACACETIN], for which the IC50 turned out to be 27.7 µM in the data set with RAW264.7 [2] and 53.7 µM in the data set with RAW264.7 [3]. For the same molecule, the figures for the viability at 100 µM in data set [4] and in data set [5] were 99% and 115%, respectively.

Take `O=c1cc(-c2ccc(O)cc2)oc2cc(O)cc(O)c12` [APIGENIN]: the IC50 in the data set with Peritoneal macrophage amounted to 7.7 µM; with RAW264.7 [1], 14 µM.

In the case of `O=C1c2c(O)cc(O)cc2O[C@H](c2ccc(O)cc2)[C@H]1O` [DIHYDROKAEMPFEROL], in the data set on RAW264.7 [1], the IC50 is > 100 µM.

Take `COc1ccc(-c2cc(=O)c3c(O)cc(O)cc3o2)cc1O` [DIOSMETIN]: the IC50 is 16.7 µM in the data set on RAW264.7 [2], 32.2 µM in the data set with RAW264.7 [3] and 8.9 µM in the data set on Peritoneal macrophage.

Consider `O=C1C[C@@H](c2ccc(O)c(O)c2)Oc2cc(O)cc(O)c21` [ERIODICTYOL], for which, in the data set on Peritoneal macrophage, the IC50 is > 100 µM.

For `O=c1c(O)c(-c2ccc(O)cc2)oc2cc(O)cc(O)c12` [KAEMPFEROL], the IC50 turned out to be 13.4 µM with RAW264.7 [2], 17 µM in the data set with RAW264.7 [3], 29 µM in the data set with Peritoneal macrophage and 15 µM with RAW264.7 [1]. In addition, the viability at 100 µM in data set [4] amounted to 141%; in data set [5], 138%.

Molecule `O=C1C[C@@H](c2ccc(O)cc2)Oc2cc(O)ccc21` [LIQUIRTIGENIN] registered an IC50 with Peritoneal macrophage of 85 µM. This lies in the double-digit micromolar range.

With `O=c1cc(-c2ccc(O)c(O)c2)oc2cc(O)cc(O)c12` [LUTEOLIN], the IC50 in the data set on Peritoneal macrophage came out at 20 µM.

With `COc1c(O)cc(-c2oc3cc(O)cc(O)c3c(=O)c2O)cc1O` [MEARNSETIN], the IC50 with Peritoneal macrophage was determined as 84 µM.

In the case of `O=c1c(O)c(-c2cc(O)c(O)c(O)c2)oc2cc(O)cc(O)c12` [MYRICETIN], the IC50 in the data set with Peritoneal macrophage was 99 µM. The IC50 values of the last two molecules are within 1.5-fold of each other.

`O=C1C[C@@H](c2ccc(O)cc2)Oc2cc(O)cc(O)c21` [NARINGENIN] showed an IC50 in the data set on RAW264.7 [1] of 60 µM.

Regarding `O=c1c(O)c(-c2ccc(O)c(O)c2)oc2cc(O)cc(O)c12` [QUERCETIN], the IC50 in the data set on Peritoneal macrophage turned out to be 36 µM.

Take `O=c1c(O)c(-c2cc(O)c(O)c(O)c2)oc2cc(O)ccc12` [ROBINETIN]: in the data set with RAW264.7 [1], the IC50 was 42 µM.

As for `COc1ccc(-c2oc3cc(O)cc(O)c3c(=O)c2O)cc1O` [TAMARIXETIN], the midpoint of inhibition in the data set with Peritoneal macrophage, the IC50, lay at 25 µM.

In turn, `COc1cc(-c2cc(=O)c3c(O)cc(O)cc3o2)cc(OC)c1O` [TRICIN] displayed an IC50 with RAW264.7 [1] of 8 µM. This lies in the single-digit micromolar range.

Values taken from ChEMBL document CHEMBL3872265, “Structure-activity relationship of the inhibitory effects of flavonoids on nitric oxide production in RAW264.7 cells” (Bioorg Med Chem, 2017).
